Data reported in ChEMBL document CHEMBL1146596, “New lupane derived compounds with pro-apoptotic activity in cancer cells: synthesis and structure-activity relationships” (2003).

Tests used:
[1] = tested on: CEM-VCR 1/D/5; assay: Tested for cytotoxicity against human T-lymphoblastic leukemia CEM-VCR 1/D5 cell line; assay type: functional
In short: (§1)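 Cells were kept in DMEM/RPMI 1640 with 10% fetal calf serum, 2 mM glutamine and antibiotics. They were seeded at 2500–30 000 cells/well according to growth characteristics and preincubated 24 h at 37 °C, 5% CO2. Four-fold compound dilutions were tested in duplicate for 72 h. MTT was then added for 1–4 h, the formazan was dissolved in 10% SDS (pH 5.5) overnight, and OD was read at 540 nm. Survival was taken relative to mean control, and TCS50 was derived from dose–response curves.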

[2] = tested on: U2OS; assay: Tested for cytotoxicity against human osteosarcoma U2OS cell line; assay type: functional; in short: as §1
[3] = tested on: HT-29; assay: Tested for cytotoxicity against human colon cancer HT-29 cell line; assay type: functional; in short: as §1
[4] = tested on: DU-145; assay: Tested for cytotoxicity against human prostate cancer DU145 cell line; assay type: functional; in short: as §1
[5] = tested on: A549; assay: Tested for cytotoxicity against human lung adenocarcinoma A549 cell line; assay type: functional; in short: as §1
[6] = tested on: K562; assay: Tested for cytotoxicity against human […] leukemia K562-CdA cell line; assay type: functional; in short: as §1
[7] = tested on: K562; assay: Tested for cytotoxicity against human […] leukemia K562 cell line; assay type: functional; in short: as §1
[8] = tested on: HepG2; assay: Tested for cytotoxicity against human hepatocellular carcinoma HepG2 cell line; assay type: functional; in short: as §1
[9] = tested on: SAOS-2; assay: Tested for cytotoxicity against human […] Saos2 cell line; assay type: functional; in short: as §1
[10] = tested on: BT-549; assay: Tested for cytotoxicity against human breast cancer BT549 cell line; assay type: functional; in short: as §1
[11] = tested on: SK-MEL3; assay: Tested for cytotoxicity against human melanoma MEL-3 cell line; assay type: functional; in short: as §1
[12] = tested on: MCF7; assay: Tested for cytotoxicity against human breast cancer MCF-7 cell line; assay type: functional; in short: as §1
[13] = tested on: K562; assay: Tested for cytotoxicity against human […] leukemia K562-ARA-C cell line; assay type: functional; in short: as §1
[14] = tested on: B16; assay: Tested for cytotoxicity against mouse melanoma B16 cell line; assay type: functional; in short: as §1
[15] = tested on: K562; assay: Tested for cytotoxicity against human […] leukemia K562-FLU D-CEM cell line; assay type: functional
In short: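 Cytotoxicity by MTT in fludarabine-resistant K562 subline (K562-FLUD), cultured in DMEM/RPMI 1640 with 10% fetal calf serum. Cells seeded at 2500–30 000/well, preincubated 24 h at 37 °C, 5% CO2. Fourfold dilutions in duplicate, 72 h exposure. MTT 1–4 h, formazan dissolved in 10% SDS overnight, OD 540 nm. Survival relative to control; TCS50 taken from dose–response curves.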

[16] = tested on: NIH3T3; assay: Tested for cytotoxicity against mouse immortalized fibroblast NIH3T3 cell line; assay type: functional; in short: as §1
[17] = tested on: SW-620; assay: Tested for cytotoxicity against human colon cancer SW620 cell line; assay type: functional; in short: as §1
[18] = tested on: CCRF-CEM; assay: Tested for cytotoxicity against human T-lymphoblastic leukemia CEM cell line; assay type: functional; in short: as §1
[19] = tested on: CEM-VCR 1/F3; assay: Tested for cytotoxicity against human T-lymphoblastic leukemia CEM-VCR 1/F3 cell line; assay type: functional; in short: as §1
[20] = tested on: B16; assay: Tested for cytotoxicity against mouse melanoma B16F cell line; assay type: functional; in short: as §1
[21] = tested on: MDA-MB-238; assay: Tested for cytotoxicity against human breast cancer MDA-MB-238 cell line; assay type: functional; in short: as §1
[22] = tested on: CCRF-CEM; assay: Cytotoxicity against chemosensitive CEM-T lymphoblastc leukemia cell line.; assay type: functional, Homo sapiens; in short: as §1
[23] = tested on: CEM-DNR; assay: Tested for cytotoxicity against human T-lymphoblastic leukemia CEM-DNR bulk cell line; assay type: functional; in short: as §1
[24] = tested on: Caco-2; assay: Tested for cytotoxicity against human colon cancer Caco-2 cell line; assay type: functional; in short: as §1
[25] = tested on: LNCaP; assay: Tested for cytotoxicity against human prostate cancer LNCaP cell line; assay type: functional; in short: as §1
[26] = tested on: K562; assay: Tested for cytotoxicity against human […] leukemia K562-GEM cell line; assay type: functional; in short: as §1
[27] = tested on: CEM-VCR; assay: Tested for cytotoxicity against human T-lymphoblastic leukemia CEM-VCR bulk cell line; assay type: functional; in short: as §1
[28] = tested on: CEM-DNR; assay: Tested for cytotoxicity against human T-lymphoblastic leukemia CEM-DNR 1/C2 cell line; assay type: functional; in short: as §1
[29] = species on record: Homo sapiens; assay: Tested for cytotoxicity against human normal lymphocytes; assay type: functional; in short: as §1
[30] = tested on: U-87 MG; assay: Tested for cytotoxicity against human glioblastoma U87MG cell line; assay type: functional, U-87MG ATCC; in short: as §1
[31] = tested on: OVCAR-3; assay: Tested for cytotoxicity against human ovarian cancer OVCAR-3 cell line; assay type: functional; in short: as §1

Structure (SMILES) | TCS50 [1] [µM] | TCS50 [2] [µM] | TCS50 [3] [µM] | TCS50 [4] [µM] | TCS50 [5] [µM] | TCS50 [6] [µM] | TCS50 [7] [µM] | TCS50 [8] [µM] | TCS50 [9] [µM] | TCS50 [10] [µM] | TCS50 [11] [µM] | TCS50 [12] [µM] | TCS50 [13] [µM] | TCS50 [14] [µM] | TCS50 [15] [µM] | TCS50 [16] [µM] | TCS50 [17] [µM] | TCS50 [18] [µM] | TCS50 [19] [µM] | TCS50 [20] [µM] | also measured
CC(=O)OC[C@@]1(C(=O)O)CC[C@]2(C)[C@H](CC[C@@H]3[C@@]4(C)CC[C@H](OC(C)=O)C(C)(C)[C@@H]4CC[C@]32C)C1=O | 2.93 | 1.53 | 3.57 | 0.84 | 2.8 | 0.28 | 0.19 | 1.67 | 1.78 | 2.03 | 1.28 | 2.3 | 0.63 | 0.43 | 0.35 | 7.21 | 1.22 | 1 | 3.27 | 4.66 | TCS50 [21]: 1.35 µM; TCS50 [22]: 1 µM; TCS50 [23]: 1.05 µM; TCS50 [24]: 2.97 µM; TCS50 [25]: 1.12 µM; TCS50 [26]: 0.94 µM; TCS50 [27]: 2.51 µM; TCS50 [28]: 0.61 µM; TCS50 [29]: 12.5 µM; TCS50 [30]: 1.85 µM; TCS50 [31]: 0.9 µM
C=C(C=O)[C@@H]1CC[C@]2(C(=O)O)CC[C@]3(C)[C@H](CC[C@@H]4[C@@]5(C)CC[C@H](OC(C)=O)C(C)(C)[C@@H]5CC[C@]43C)C12 (stereo partly drawn) | 7.82 | 3.94 | 12.31 | 2.75 | 43.27 | 2.13 | 15.12 | 7.12 | 4.8 | 6.28 | 3.68 | 4.3 | 1.59 | 9.32 | 1.27 | 15.7 | 5.86 | 4 | 5.94 | 12.4 | TCS50 [21]: 2.37 µM; TCS50 [22]: 4 µM; TCS50 [23]: 3.26 µM; TCS50 [24]: 7.72 µM; TCS50 [25]: 3.55 µM; TCS50 [26]: 2.36 µM; TCS50 [27]: 6.95 µM; TCS50 [28]: 1.58 µM; TCS50 [29]: 24.9 µM; TCS50 [30]: 98.3 µM; TCS50 [31]: 2.59 µM
COC(=O)[C@@]12CC[C@]3(C)[C@H](CC[C@@H]4[C@@]5(C)CC[C@H](OC(C)=O)C(C)(C)[C@@H]5CC[C@]43C)C1=C(C(C)C)C(=O)C2=O | 12.5 | 4.28 | 5.23 | 1.98 | 6.7 | 5.17 | 1.85 | 5.14 | 7.9 | 15.3 | 5.86 | 12.9 | 6.42 | 35.4 | 4.85 | 96.8 | 5.89 | 4.4 | 38.3 | 67.9 | TCS50 [21]: 3.28 µM; TCS50 [22]: 4.4 µM; TCS50 [23]: 5.18 µM; TCS50 [24]: 8.13 µM; TCS50 [25]: 3.26 µM; TCS50 [26]: 5.04 µM; TCS50 [27]: 28.2 µM; TCS50 [28]: 10.3 µM; TCS50 [29]: 85.3 µM; TCS50 [30]: 23.8 µM; TCS50 [31]: 4.65 µM
